The nature of data set [1]: Displacement of [3H]resveratrol from Sprague-Dawley rat brain plasma membranes after 1 hr by beta counting method. It counts as cell membranes. (In general: Displacement assays read how much labelled ligand stays bound in the presence of the test substance.)
Data set [2] concerns COLO 201. Nature of the data set: Cytotoxicity against human COLO201 cells assessed as cell viability at 6 uM after 48 hrs by MTT assay. It counts as functional. The conditions noted are these: COLO 201, 48 h, read-out: Activity. (Tetrazolium dyes change colour on reduction, which living cells bring about.)
Data set [3] deals with MDA-MB-231. The experiment in a line: Cytotoxicity against human MDA-MB-231 cells assessed as cell viability at 6 uM after 48 hrs by MTT assay. The conditions noted are these: MDA-MB-231, 48 h, read-out: Activity. It counts as functional.
A short description of data set [4]: Cytotoxicity against human MML1 cells assessed as decrease in cell viability after 48 hrs by MTT assay. It counts as functional, cell-based.
The test system of data set [5] is SK-MEL-2. Nature of the data set: Cytotoxicity against human SK-MEL-2 cells assessed as cell viability at 6 uM after 48 hrs by MTT assay. The conditions noted are these: SK-MEL-2, 48 h, read-out: Activity. It counts as functional.
The nature of data set [6]: Cmax in mouse at 10 mg/kg, iv by LC-MS/MS method. It counts as ADME, organism-based. More on the design: dose 10 mg/kg, route intravenous. The conditions noted are these: in vivo. In a few lines:
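Mouse iv dosing used polyphenol dissolved in DMSO:ethanol (2:1), with total injected volume never above 30 μL. Plasma levels were measured by previously described methods.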

The subject of data set [7] is U-87 MG. The experiment in a line: Cytotoxicity against human U87 cells assessed as cell viability at 6 uM after 48 hrs by MTT assay. It counts as functional, U-87MG ATCC. The conditions noted are these: read-out: Activity.
Data set [8] relates to LN-229. The experiment in a line: Cytotoxicity against human LN229 cells assessed as decrease in cell viability after 48 hrs by trypan blue exclusion and LDH release. The conditions noted are these: LN-229, 48 h.
Data set [9] relates to HT-29. Nature of the data set: Cytotoxicity against human HT-29 cells assessed as cell viability at 6 uM after 48 hrs by MTT assay. The conditions noted are these: HT-29, 48 h, read-out: Activity. It counts as functional.
In data set [10] the test system is MDA-MB-231. Nature of the data set: Cytotoxicity against human MDA-MB-231 cells assessed as decrease in cell viability after 48 hrs by trypan blue exclusion and LDH release. The conditions noted are these: MDA-MB-231, 48 h. (In general: LDH leaks from cells whose membrane has failed.)
Data set [11] concerns COLO 201. The experiment in a line: Cytotoxicity against human COLO201 cells assessed as decrease in cell viability after 48 hrs by trypan blue exclusion and LDH release. The conditions noted are these: COLO 201, 48 h.
Data set [12] relates to HT-29. Nature of the data set: Cytotoxicity against human HT-29 cells assessed as decrease in cell viability after 48 hrs by trypan blue exclusion and LDH release. The conditions noted are these: HT-29, 48 h.
Data set [13] has as its system LN-229. The experiment in a line: Cytotoxicity against human LN229 cells assessed as cell viability at 6 uM after 48 hrs by MTT assay. The conditions noted are these: LN-229, 48 h, read-out: Activity. It counts as functional.
The test system of data set [14] is A549. Nature of the data set: Cytotoxicity against human A549 cells assessed as decrease in cell viability after 48 hrs by trypan blue exclusion and LDH release. The conditions noted are these: A549, 48 h.
For data set [15], the system named is PANC-1. Nature of the data set: Cytotoxicity against human PANC1 cells assessed as cell viability at 6 uM after 48 hrs by MTT assay. It counts as functional. The conditions noted are these: PANC-1, 48 h, read-out: Activity.
Data set [16] relates to T47D. The experiment in a line: Cytotoxicity against human T47D cells assessed as cell viability at 6 uM after 48 hrs by MTT assay. It counts as functional. The conditions noted are these: read-out: Activity.
Data set [17] concerns NCI-H460. Nature of the data set: Cytotoxicity against human NCI-H460 cells assessed as cell viability at 6 uM after 48 hrs by MTT assay. The conditions noted are these: NCI-H460, 48 h, read-out: Activity. It counts as functional.
Data set [18] concerns T47D. The experiment in a line: Cytotoxicity against human T47D cells assessed as decrease in cell viability after 48 hrs by trypan blue exclusion and LDH release.
Data set [19] deals with PANC-1. The experiment in a line: Cytotoxicity against human PANC1 cells assessed as decrease in cell viability after 48 hrs by MTT assay. The conditions noted are these: PANC-1, 48 h. It counts as functional, cell-based.
Data set [20] has as its system BXPC-3. The experiment in a line: Cytotoxicity against human BxPC3 cells assessed as cell viability at 6 uM after 48 hrs by MTT assay. It counts as functional. The conditions noted are these: BXPC-3, 48 h, read-out: Activity.
The target in the next data set is Cannabinoid receptor 1 (Homo sapiens, UniProt P21554). The experiment in a line: Displacement of […] from human recombinant CB1 receptor expressed in Chem1 cells after 90 mins by scintillation counting method. It counts as cell-based.
Chain of Cannabinoid receptor 1 (P21554 whole entry): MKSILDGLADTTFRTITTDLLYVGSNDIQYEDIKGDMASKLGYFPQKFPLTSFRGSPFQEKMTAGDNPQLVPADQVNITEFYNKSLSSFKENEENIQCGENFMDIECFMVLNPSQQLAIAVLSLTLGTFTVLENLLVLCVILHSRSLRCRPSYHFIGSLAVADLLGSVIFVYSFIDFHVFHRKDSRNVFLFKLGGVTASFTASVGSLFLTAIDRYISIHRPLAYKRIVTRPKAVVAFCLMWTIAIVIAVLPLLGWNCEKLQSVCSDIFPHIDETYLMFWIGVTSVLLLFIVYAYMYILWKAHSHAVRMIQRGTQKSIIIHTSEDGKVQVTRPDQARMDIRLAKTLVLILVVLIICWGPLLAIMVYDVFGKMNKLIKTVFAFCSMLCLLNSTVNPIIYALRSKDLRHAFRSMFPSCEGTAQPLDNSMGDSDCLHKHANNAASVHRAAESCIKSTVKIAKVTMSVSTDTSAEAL
The nature of data set [21]: Cytotoxicity against human MML1 cells assessed as cell viability at 6 uM after 48 hrs by MTT assay. The conditions noted are these: read-out: Activity. It counts as functional.
Data set [22] deals with BXPC-3. Nature of the data set: Cytotoxicity against human BxPC3 cells assessed as decrease in cell viability after 48 hrs by MTT assay. It counts as functional, cell-based. The conditions noted are these: BXPC-3, 48 h.
The test system of data set [23] is A549. The experiment in a line: Cytotoxicity against human A549 cells assessed as cell viability at 6 uM after 48 hrs by MTT assay. It counts as functional. The conditions noted are these: A549, 48 h, read-out: Activity.
The subject of data set [24] is NCI-H460. Nature of the data set: Cytotoxicity against human NCI-H460 cells assessed as decrease in cell viability after 48 hrs by MTT assay. It counts as functional, cell-based. The conditions noted are these: NCI-H460, 48 h.
Data set [25] in a line: Tmax in mouse at 100 mg/kg, po by HPLC method. The conditions noted are these: in vivo. It counts as ADME, organism-based. In a few lines:
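Given orally in a self-microemulsifying delivery system (60% surfactant, emulsifier OP:Cremophor EL 1:1; 30% PEG 400 cosurfactant; 10% ethyl oleate oil), total volume no more than 100 μL. Plasma levels measured by previously described methods.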

A short description of data set [26]: Plasma concentration in mouse at 10 mg/kg, iv at 60 mins by LC-MS/MS method. It counts as ADME, organism-based. An outline of the steps:
(§1)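 For IV dosing, compound dissolved in DMSO:ethanol (2:1), total volume no more than 30 μL. For oral dosing, compound given in a self-microemulsifying delivery system (60% surfactant, emulsifier OP:Cremophor EL 1:1; 30% PEG 400; 10% ethyl oleate), total volume no more than 100 μL. Plasma levels measured by previously described methods.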

For data set [27], the system named is U-87 MG. Nature of the data set: Cytotoxicity against human U87 cells assessed as decrease in cell viability after 48 hrs by trypan blue exclusion and LDH release.
Data set [28] relates to SK-MEL-2. The experiment in a line: Cytotoxicity against human SK-MEL-2 cells assessed as decrease in cell viability after 48 hrs by MTT assay. The conditions noted are these: SK-MEL-2, 48 h. It counts as functional, cell-based.
Data set [29] is described as follows: Tmax in mouse at 10 mg/kg, iv by LC-MS/MS method. The conditions noted are these: in vivo. It counts as ADME, organism-based. An outline of the steps:
as §1

Data set [30] is described as follows: Cmax in mouse at 100 mg/kg, po by HPLC method. It counts as ADME, organism-based. More on the design: dose 100 mg/kg, route oral. The conditions noted are these: in vivo. In a few lines:
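For oral dosing, polyphenol was dissolved in a self-microemulsifying delivery system: 60% surfactant (emulsifier OP:Cremophor EL 1:1), 30% cosurfactant (PEG 400) and 10% oil (ethyl oleate). Total volume given was never above 100 μL. Plasma levels were quantified by previously described methods.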

The next data set concerns Lipid bilayer. The experiment in a line: Induction of DOPC/n-decane bilayer property changes assessed as concentration required to double gramicidin-induced quencher influx rate by […].
A short description of data set [31]: Plasma concentration in mouse at 100 mg/kg, po at 60 mins by LC-MS/MS method. It counts as ADME, organism-based. An outline of the steps:
as §1

pIC50, pKi: −log10 of the molar value.

In general, pKi refers to the Ki on a negative log10 scale, so that one unit is a factor of ten. As usually defined, the pIC50 is −log10 of the IC50, conventionally taken in molar units. As a reminder, the Cmax is the maximum level reached in the sampled fluid or tissue. Usually Tmax stands for the time at which the peak concentration occurs.

With `O=C(O[C@@H]1Cc2c(O)cc(O)cc2O[C@@H]1c1ccc(O)c(O)c1)c1cc(O)c(O)c(O)c1` [EPICATECHIN GALLATE], the pKi in [1] was 7.35 to 7.60.
`O=C(O[C@@H]1Cc2c(O)cc(O)cc2O[C@@H]1c1cc(O)c(O)c(O)c1)c1cc(O)c(O)c(O)c1` [EPIGALOCATECHIN GALLATE]: the viability at 6 µM in the data set with COLO 201 [2] came to 100%; in the data set with MDA-MB-231 [3] it was 102%; in the data set on SK-MEL-2 [5], 99%; with U-87 MG [7], 98%; in the data set with HT-29 [9], 96%; in the data set with LN-229 [13], 106%. For the same compound, the viability at 6 µM in the data set on PANC-1 [15] worked out at 95%; with T47D [16] it was 100%; in the data set with NCI-H460 [17], 105%; in the data set with BXPC-3 [20], 97%; in data set [21], 102%; with A549 [23], 103%. Also, the pIC50 is 4.60 in data set [4]; 4.82 with LN-229 [8]; 4.08 in the data set with MDA-MB-231 [10]; 4.42 with COLO 201 [11]; 4.22 with HT-29 [12]; 4.54 with A549 [14]. The negative logarithm of the IC50 (pIC50) is 4.24 in the data set on T47D [18]; 4.21 in the data set with PANC-1 [19]; 4.48 in the data set on BXPC-3 [22]; 4.74 in the data set on NCI-H460 [24]; 4.74 with U-87 MG [27]; 4.51 with SK-MEL-2 [28]. The Cmax in [6] stood at 12 µM; in data set [30], 5 µM. For the same compound, the pKi in data set [1] was 7.35 to 7.60; at Cannabinoid receptor 1, 4.47. The results for the time to peak (Tmax) in [25] and in [29] were 30 min and 5 min, respectively. Also, the concentration at 1 h in data set [26] and in data set [31] was less than 1 µM each time. For the same compound, the Activity in the data set on Lipid bilayer came to 11.2 µM.
For the compound `COc1cc(CNC(=O)CCCC/C=C/C(C)C)ccc1O`, the Activity in the data set on Lipid bilayer stood at 18 µM.

The values are drawn from ChEMBL document CHEMBL4184147, “Polyphenolic Phytochemicals in Cancer Prevention and Therapy: Bioavailability versus Bioefficacy” (J Med Chem, 2017).
